The source of these data is ChEMBL document CHEMBL4145531, “Synthesis of novel Chlorin e6-curcumin conjugates as photosensitizers for photodynamic therapy against pancreatic carcinoma” (Eur J Med Chem, 2018).

The IC50 is the midpoint of a concentration-inhibition curve.

The nature of data set [1]: Selectivity index, ratio of IC50 for dark toxicity in human PANC1 cells to IC50 for phototoxicity in human PANC1 cells. The data set is classed as cell-based, PANC-1. The following applies: read-out: Ratio IC50. The procedure, abridged:
(§1)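 The ratio is the dark-toxicity IC50 over the phototoxicity IC50 in the same cell line, both from 72h MTT. The dark arm received no light. The photo arm was irradiated at 660 nm, 50 mW, 9 J/cm² after 3h compound exposure.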

A further data set has as its system MIA PaCa-2. The data set can be described thus: Phototoxicity in human MIAPaCa2 cells assessed as reduction in cell viability preincubated for 3 hrs followed by 9 J/cm2 laser light irradiation and measured after 72 hrs by MTT assay. The data set is classed as functional, cell-based. The following applies: MIA PaCa-2, light or radiation study. In short, it runs like this:
(§2)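 Cells were seeded at 5.0 x 10^3 per well and incubated overnight at 37 °C. AsPC-1 was in RPMI-1640 and MIA PaCa-2/PANC-1 in DMEM, with 10% FBS. Cells took up compound for 3h, then received 660 nm laser light (50 mW, 9 J/cm²).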

The nature of data set [2]: Solubility of the compound in 2% DMSO/98% de-ionized water at 8.4 uM. It is filed as physicochemical. The note with it: buffer.
The nature of data set [3]: Dark toxicity in human MIAPaCa2 cells assessed as reduction in cell viability after 72 hrs by MTT assay. The data set is classed as cell-based, MIA PaCa-2. The procedure, abridged:
(§3)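 AsPC-1 cells were grown in RPMI-1640, and MIA PaCa-2 and PANC-1 in DMEM, each with 10% FBS and 1% penicillin/streptomycin. 5.0 x 10^3 cells were seeded and left overnight at 37 °C. They were exposed to 0-300 µM compound for 3h without laser irradiation, then held 72h in the dark at 37 °C, 5% CO₂. Viability was read by MTT.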
On the technique in general: Formazan colour is commonly taken as a measure of viable cells.

The subject of another data set is ASPC1. As to the kind of experiment: Phototoxicity in human AsPC1 cells assessed as reduction in cell viability preincubated for 3 hrs followed by 9 J/cm2 laser light irradiation and measured after 72 hrs by MTT assay. The following applies: ASPC1, light or radiation study. The data set is classed as functional, cell-based. The procedure, abridged:
as §2

Data set [4] can be described thus: Dark toxicity in human PANC1 cells assessed as reduction in cell viability after 72 hrs by MTT assay. It is filed as cell-based, PANC-1. The procedure, abridged:
as §3

Data set [5] is described as follows: Selectivity index, ratio of IC50 for dark toxicity in human MIAPaCa2 cells to IC50 for phototoxicity in human MIAPaCa2 cells. It is filed as cell-based, MIA PaCa-2. The note with it: read-out: Ratio IC50. In short, it runs like this: as §1
Data set [6] can be described thus: Drug uptake in human AsPC1 cells at 5 uM by FACS analysis. It is filed as ADME, cell-based. The note with it: aspc1, 5 µM, TDE = time-dependent effect. The procedure, abridged:
(§4)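 AsPC-1 cells (2 x 10^5) were seeded and kept in the dark at 37 °C for 24h. They were then incubated with 5 µM compound for 30 min to 24h. Cells were harvested by trypsin, washed three times in PBS and resuspended in PBS. Uptake was read as mean fluorescence intensity by FACS.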

Data set [7] is described as follows: Selectivity index, ratio of IC50 for dark toxicity in human AsPC1 cells to IC50 for phototoxicity in human AsPC1 cells. It is filed as cell-based. The following applies: read-out: Ratio IC50. The procedure, abridged:
as §1

Data set [8] can be described thus: Drug uptake in human AsPC1 cells at 5 uM after 3 to 24 hrs by FACS analysis. The data set is classed as ADME, cell-based. The following applies: aspc1, 5 µM. In short, it runs like this: as §4
In general terms: In flow cytometry, cells or beads pass a laser one at a time.

The next data set concerns PANC-1. As to the kind of experiment: Phototoxicity in human PANC1 cells assessed as reduction in cell viability preincubated for 3 hrs followed by 9 J/cm2 laser light irradiation and measured after 72 hrs by MTT assay. It is filed as functional, cell-based. The note with it: PANC-1, light or radiation study. The procedure, abridged:
as §2

The nature of data set [9]: Induction of singlet oxygen production in DMSO assessed as DPBF absorption intensity (reference value: 100%). The data set is classed as functional. The procedure, abridged:
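DPBF (50 µM in DMSO) was mixed with 1 µM photosensitizer in the dark. Samples were irradiated at 660 nm, 50 mW, 2 J/cm² for 40 s. Singlet oxygen was read as the decay of normalized DPBF absorbance at 418 nm relative to a DPBF-only control.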

Data set [10] in a line: Dark toxicity in human AsPC1 cells assessed as reduction in cell viability after 72 hrs by MTT assay. The data set is classed as cell-based. In short, it runs like this: as §3
Data set [11] is described as follows: Solubility of the compound in 2% DMSO/98% de-ionized water at 7.7 uM. The following applies: buffer. The data set is classed as physicochemical.
Data set [12] is described as follows: Solubility of the compound in 2% DMSO/98% de-ionized water at 8.7 uM. The following applies: buffer. It is filed as physicochemical.
The nature of data set [13]: Solubility of the compound in 2% DMSO/98% de-ionized water at 16 uM. The data set is classed as physicochemical. The note with it: buffer.

Bounds are passed on as bounds.

As for `C=Cc1c(C)c2cc3nc(c(CC(=O)OC)c4[nH]c(cc5nc(cc1[nH]2)C(C)=C5CC)c(C)c4C(=O)NCCCCCCNC(=O)CCCC(=O)Oc1ccc(/C=C/C(=O)CC(=O)/C=C/c2ccc(O)c(OC)c2)cc1OC)C(CCC(=O)OC)C3C` (configuration not stated), the selectivity ratio in data set [1] was above 6.58; in data set [5] it was 5.6; in data set [7] it was 28.3. Moreover, the concentration for half-maximal inhibition (IC50) is 47.3 µM in the data set on MIA PaCa-2, 10.1 µM in the data set on ASPC1 and 45.6 µM in the data set on PANC-1. Also, the solubility entry in data set [2] is listed as “Soluble”. Further, the half-maximal inhibitory concentration (IC50) at 72 h in [3] is 265 µM; in [4] it was above 300 µM; in data set [10], 285 µM. In addition, the results for the Drug uptake result in data set [6] and in [8] were “Tde” and “Active”, respectively. Further, the Activity in data set [9] amounted to 10.1%.

Consider `C=Cc1c(C)c2cc3nc(c(CC(=O)OC)c4[nH]c(cc5nc(cc1[nH]2)C(C)=C5CC)c(C)c4C(=O)NCCCOCCOCCOCCCNC(=O)CCCC(=O)Oc1ccc(/C=C/C(=O)CC(=O)/C=C/c2ccc(O)c(OC)c2)cc1OC)C(CCC(=O)OC)C3C` (configuration not stated), for which the selectivity ratio in [1] is above 19.1; in data set [5], above 64.7; in data set [7], 32.5. The IC50 in the data set on MIA PaCa-2 came out at 4.64 µM; in the data set on ASPC1, 5.93 µM; in the data set on PANC-1, 15.7 µM. Also, the results for the IC50 at 72 h in data set [3], in data set [4] and in [10] were above 300 µM, above 300 µM and 193 µM, respectively. Moreover, in [11], the solubility entry is listed as “Soluble”. The results for the Drug uptake entry in [6] and in data set [8] were “Tde” and “Active”, respectively. Moreover, in data set [9], the Activity is 12.3%.

As to `C=Cc1c(C)c2cc3nc(c(CC(=O)OC)c4[nH]c(cc5nc(cc1[nH]2)C(C)=C5CC)c(C)c4C(=O)NCCCNC(=O)CCCC(=O)Oc1ccc(/C=C/C(=O)CC(=O)/C=C/c2ccc(O)c(OC)c2)cc1OC)C(CCC(=O)OC)C3C` (configuration not stated), the selectivity ratio in data set [1] is above 65.5; in data set [5] it was 47.6; in [7], above 52.3. For the same compound, the 50% inhibitory concentration (IC50) in the data set on MIA PaCa-2 stood at 4.2 µM; in the data set with ASPC1, 5.74 µM; in the data set on PANC-1, 4.58 µM. Further, the concentration for half-maximal inhibition (IC50) at 72 h was 200 µM in data set [3], above 300 µM in [4] and above 300 µM in data set [10]. Also, the Drug uptake entry in data set [6] was “Tde”; in data set [8], “Active”. Besides, the solubility entry in data set [12] was “Soluble”. The Activity in data set [9] is 7.39%.

Take `C=Cc1c(C)c2cc3nc(c(CC(=O)O)c4[nH]c(cc5nc(cc1[nH]2)C(C)=C5CC)c(C)c4C(=O)O)C(CCC(=O)O)C3C` (configuration not stated): the selectivity ratio in data set [1] is 6.6; in data set [5], 5.61; in data set [7], 6.45. Moreover, the results for the concentration for half-maximal inhibition (IC50) in the data set with MIA PaCa-2, with ASPC1 and in the data set on PANC-1 were 15.8 µM, 19.5 µM and 10.1 µM, respectively. For the same compound, the IC50 at 72 h in data set [3] came out at 89 µM; in [4], 67 µM; in [10], 126 µM. In data set [6], the Drug uptake entry was “Tde”. In addition, the solubility entry in [13] is recorded as “Soluble”. In addition, in data set [9], the Activity was 9.88%.

`CN(C)c1ccc2nc3ccc(=[N+](C)C)cc-3sc2c1`: the Activity in [9] came out at 33.9%.
